Laboratory results taken from ChEMBL document CHEMBL3232878, “QSAR on antiproliferative naphthoquinones based on a conformation-independent approach” (2014).

Key:
Format in all cases: functional
HeLa = assay: Growth inhibition of human HeLa cells after 48 hrs by SRB assay
How it was run: (§1)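 Cells maintained in RPMI 1640 with 5% heat-inactivated fetal calf serum and 2 mM L-glutamine at 37 °C, 5% CO₂, humidified air. Exponentially growing cells trypsinized and resuspended in medium containing penicillin G (100 units/mL) and streptomycin (0.1 mg/mL). Single-cell suspensions with >97% viability by trypan blue exclusion counted, diluted and seeded into 96-well plates.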

[1] = Growth inhibition of human HBL100 cells after 48 hrs by SRB assay; settings: HBL-100, 48 h; how it was run: as §1
WiDr = assay: Growth inhibition of human WiDr cells after 48 hrs by SRB assay; how it was run: as §1
SW1573 = assay: Growth inhibition of human SW1573 cells after 48 hrs by SRB assay; settings: SW1573, 48 h; how it was run: as §1

Row | SMILES | GI50 (HeLa) | GI50 [1] | GI50 (WiDr) | GI50 (SW1573)
1 | CC1OC2=C(C(=O)C(=O)c3cccc(O)c32)C1(C)C (configuration not stated) | 1900 nM | 2200 nM | 19000 nM | 2400 nM
2 | CC1C2=C(OC1(C)C)c1cccc(O)c1C(=O)C2=O (configuration not stated) | 1800 nM | 340 nM | 16000 nM | 480 nM
3 | CC1C2=C(OC1(C)C)c1c(O)cccc1C(=O)C2=O (configuration not stated) | 900 nM | 2000 nM | 2100 nM | 1300 nM
4 | CC1(C)C2=C(OC1CI)c1c(O)cccc1C(=O)C2=O (configuration not stated) | 1600 nM | 1800 nM | 1800 nM | 1600 nM
5 | CC1(C)C2=C(OC1CI)c1cccc(O)c1C(=O)C2=O (configuration not stated) | 1500 nM | 460 nM | 1900 nM | 800 nM
6 | C=C(C)C1CC2=C(O1)c1c(O)cccc1C(=O)C2=O (configuration not stated) | 3000 nM | 3000 nM | 26000 nM | 2700 nM
7 | CC1OC2=C(C(=O)C(=O)c3c(O)cccc32)C1(C)C (configuration not stated) | 1900 nM | 540 nM | 5200 nM | 990 nM
8 | C=C(C)C1CC2=C(O1)c1cccc(O)c1C(=O)C2=O (configuration not stated) [LANTALUCRATIN B] | 210 nM | 460 nM | 2200 nM | 1000 nM
